# Measured values from paper PMC6190495 (Journal of Pharmaceutical Analysis, 2018).
# Where two headings read alike, the source gives them in different places.
# What was measured:
# [1] = format: in vivo, human; conditions: for Tmax / concentration at 2 h / half-life: human, po; for AUC0-t: single oral tablet 4/1.25 mg, fasting, mean ± SD
# Method in brief: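 Ten healthy Chinese volunteers, fasted at least 10 h overnight, took one oral ACE-inhibitor/diuretic combination tablet (4 mg/1.25 mg) with 240 mL warm water. Blood was drawn into two K2EDTA tubes pre-dose and at 0.25–48 h. One tube was spun (3000 rpm, 10 min) for plasma and the other kept as whole blood, both stored at −80 °C. Parent drugs were extracted by acetonitrile precipitation and the metabolite by 14% perchloric acid, then measured by LC-MS/MS against internal standard. AUC0-t ran to 6 h for the ACE inhibitor and to 48 h otherwise.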
# [2] = cited from earlier work
# [3] = cited from earlier work; remark: listed apart in the source
# [4] = whole blood, dose 1.5 mg, indapamide sustained-release tablets, ref 11
# [5] = whole blood, dose 1.5 mg, indapamide sustained-release tablets, ref 21
SMILES,Tmax ([1]; plasma),concentration at 2 h ([1]; plasma),half-life ([1]; plasma),Tmax ([1]; whole blood),concentration at 2 h ([1]; whole blood),half-life ([1]; whole blood),"Cmax ([2]; plasma, dose 4 mg, ref 22)","Tmax ([2]; plasma, dose 4 mg, ref 22)","Cmax ([2]; plasma, dose 4 mg, ref 24)","Tmax ([2]; plasma, dose 4 mg, ref 24)","AUC0-t ([2]; plasma, dose 4 mg, t = 120 h)",further results
"CC1Cc2ccccc2N1NC(=O)c1ccc(Cl)c(S(N)(=O)=O)c1 (stereo not shown) [Indapamide, indapamide]",1.8 ± 0.8 h,5.32 ng/mL,13.4 ± 2.4 h,1.6 ± 0.6 h,14.9 ng/mL,13.5 ± 1.6 h,,,,,,"AUC0-t ([1]; whole blood, t = 48 h): 882 ± 126 ng·h/mL; Tmax ([2]; whole blood, dose 1.25 mg): 2.4 ± 1.1 h; AUC0-t ([2]; whole blood, dose 1.25 mg, t = 96 h): 1152 ± 429 ng·h/mL; Cmax [2, 4]: 43.6 ± 16.1 ng/mL; Tmax [2, 4]: 10.3 ± 5.3 h; Cmax [2, 5]: 41.1 ± 7.6 ng/mL; Tmax [2, 5]: 8.0 ± 3.0 h; AUC0-t ([2]; whole blood, dose 1.5 mg, indapamide sustained-release tablets, t = 96 h, ref 11): 1318 ± 303 ng·h/mL; AUC0-t ([2]; whole blood, dose 1.5 mg, indapamide sustained-release tablets, t = 96 h, ref 21): 1268 ± 279 ng·h/mL; Binding to the red blood cell [3]: high binding to the red blood cell"
"CCC[C@H](N[C@@H](C)C(=O)N1[C@H](C(=O)O)C[C@@H]2CCCC[C@@H]21)C(=O)OCC [Perindopril, perindopril]",0.65 ± 0.1 h,11.1 ng/mL,0.96 ± 0.3 h,0.7 ± 0.2 h,7.35 ng/mL,1.11 ± 0.4 h,63.9 ± 18.0 ng/mL,0.66 ± 0.2 h,72 ± 20 ng/mL,0.75 h,106 ± 32 ng·h/mL,"AUC0-t ([1]; plasma, t = 6 h): 51.4 ± 12.8 ng·h/mL; Cmax ([2]; plasma, dose 4 mg, ref 16): 36.5 ± 11.4 ng/mL; Tmax ([2]; plasma, dose 4 mg, ref 16): 0.66 ± 0.2 h; AUC0-t ([2]; plasma, dose 4 mg, t = 5 h): 70.3 ± 14.4 ng·h/mL; AUC0-t ([2]; plasma, dose 4 mg, t = 96 h): 41.7 ± 10.0 ng·h/mL; Binding in blood [3]: bind mainly to plasma protein in blood"
"CCC[C@H](N[C@@H](C)C(=O)N1[C@H](C(=O)O)C[C@@H]2CCCC[C@@H]21)C(=O)O [Perindoprilat, perindoprilat]",6.4 ± 1.3 h,2.49 ng/mL,17 ± 6.5 h,5.8 ± 1.1 h,1.31 ng/mL,18.2 ± 7.3 h,5.91 ± 2.9 ng/mL,6.3 ± 1.2 h,4.9 ± 2.7 ng/mL,6 h,191 ± 76 ng·h/mL,"AUC0-t ([1]; plasma, t = 48 h): 108 ± 34.7 ng·h/mL; Cmax ([2]; plasma, dose 4 mg, one significant digit): 5 ± 2 ng/mL; Tmax ([2]; plasma, dose 4 mg, ref 23): 4.3 ± 2.9 h; AUC0-t ([2]; plasma, dose 4 mg, t = 72 h, ref 22): 111 ± 18.4 ng·h/mL; AUC0-t ([2]; plasma, dose 4 mg, t = 72 h, ref 23): 92 ± 30 ng·h/mL"
